Assay results taken from paper PMC3855065 (MedChemComm, 2013).
Positions count from the first letter of the chain named.

Columns and labels:
[1] = molecular target: T1, C. hominis Beta Face DHFR (Cryptosporidium parvum, UniProt Q27552, F207A/I196A/L203A/S195A/T199A/V200A); experiment: Steady-state DHFR inhibition assay against Beta Face mutant enzyme; assay type: biochemical; conditions: IC50 C. hominis Beta Face DHFR, Beta Face mutant enzyme, steady-state
T1 sequence (Q27552 1-521 S195A/I196A/T199A/V200A/L203A/F207A): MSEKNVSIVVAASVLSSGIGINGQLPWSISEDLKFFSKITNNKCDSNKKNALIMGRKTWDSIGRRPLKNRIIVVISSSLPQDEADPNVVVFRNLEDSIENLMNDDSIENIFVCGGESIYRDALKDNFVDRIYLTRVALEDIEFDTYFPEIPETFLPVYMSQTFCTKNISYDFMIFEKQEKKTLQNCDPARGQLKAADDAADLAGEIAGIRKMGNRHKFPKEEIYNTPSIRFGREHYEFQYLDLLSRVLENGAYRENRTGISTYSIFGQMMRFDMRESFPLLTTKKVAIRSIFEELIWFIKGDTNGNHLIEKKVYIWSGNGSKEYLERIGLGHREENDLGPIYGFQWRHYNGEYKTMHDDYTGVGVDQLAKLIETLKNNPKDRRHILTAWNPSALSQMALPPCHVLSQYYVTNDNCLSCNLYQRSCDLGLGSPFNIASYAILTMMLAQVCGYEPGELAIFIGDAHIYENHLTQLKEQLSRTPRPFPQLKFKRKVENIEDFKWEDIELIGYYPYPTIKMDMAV

[2] = system: C. hominis Beta Face DHFR; experiment: as above; assay type: biochemical, Cryptosporidium hominis; conditions: Beta Face vs WT ChDHFR
Human DHFR = molecular target: T2, Human DHFR (Homo sapiens, UniProt P00374); experiment: Steady-state DHFR inhibition assay against the human enzyme; assay type: biochemical; conditions: up to 1 mM mimetic
T2 sequence (P00374 1-187): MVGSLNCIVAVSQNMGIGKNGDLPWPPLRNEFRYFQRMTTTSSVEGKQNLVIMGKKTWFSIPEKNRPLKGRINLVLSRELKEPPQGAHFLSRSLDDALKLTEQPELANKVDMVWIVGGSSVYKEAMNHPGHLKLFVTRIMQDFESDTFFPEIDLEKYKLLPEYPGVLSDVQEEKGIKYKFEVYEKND
How it was run: (§1)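 Each reaction (DHFR or TS) was measured spectroscopically at 340 nm under steady-state conditions. The test compound came from a DMSO stock and was incubated with enzyme and substrates for 30 min before initiation. Activity was normalised to an equal-volume DMSO control. All targets were run at identical enzyme and ligand concentrations. Values are mean ± standard deviation.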

C. hominis TS = molecular target: T3, C. hominis TS (Cryptosporidium parvum, UniProt Q27552); experiment: Steady-state TS inhibition assay; assay type: biochemical; conditions: read-out: IC50 C. hominis TS
T3 sequence (Q27552 1-521): T1 sequence (Q27552 1-521 S195A/I196A/T199A/V200A/L203A/F207A) with A195S, A196I, A199T, A200V, A203L, A207F
How it was run: as §1

C. hominis DHFR = molecular target: T4, C. hominis DHFR (Cryptosporidium parvum, UniProt Q27552); experiment: Mode of inhibition: steady-state substrate profile for H2folate and NADPH; assay type: biochemical
T4 sequence (Q27552 1-521): T1 sequence (Q27552 1-521 S195A/I196A/T199A/V200A/L203A/F207A) with A195S, A196I, A199T, A200V, A203L, A207F
How it was run: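 Steady-state DHFR activity followed by absorbance at 340 nm. The enzyme was bifunctional TS–DHFR expressed in E. coli BL21 and purified. The test compound, from a DMSO stock, was preincubated with enzyme and substrates for 30 min before the reaction was started. Rates were normalised to an equal-volume DMSO blank. H2folate or NADPH concentration was varied, and mode was assigned from rate profiles and Lineweaver–Burk plots by Michaelis–Menten treatment.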

SMILES | IC50 [1] [µM] | Potency against Beta Face relative to WT [2] | Inhibition of human DHFR (Human DHFR) | IC50 (C. hominis TS) [µM] | Vmax, NADPH substrate profile (C. hominis DHFR; in the presence of 250 µM compound (1.33 ± 0.02 in the absence)) [µmol/min] | Vmax, H2folate substrate profile (C. hominis DHFR; in the presence of 250 µM compound (1.46 ± 0.03 in the absence)) [µmol/min] | Mode of inhibition for H2folate (C. hominis DHFR; steady-state substrate profile) | Mode of inhibition for NADPH (C. hominis DHFR; steady-state substrate profile) | Mode of inhibition (C. hominis DHFR; data not shown)
CC(C)CN(C(=O)Nc1ccc(CCC(=O)O)cc1Cc1ccccc1)C(=O)c1ccc(OCC(=O)O)c(Cc2ccccc2)c1 [mimetic 2] | ~20 | at least 10 fold | no inhibition | 570 ± 60 | 0.41 ± 0.01 | 0.48 ± 0.06 | noncompetitive (mixed) inhibitor | noncompetitive inhibitor | –
Cc1ccc(CN(C(=O)Nc2ccc(CCC(=O)O)cc2Cc2ccccc2)C(=O)c2ccc(CCC(=O)O)c(CC(C)C)c2)cc1 [mimetic 1] | – | – | – | – | – | – | – | – | noncompetitive mode of inhibition
